For experiment [1], the species on record is Rattus norvegicus. Description: Compound was evaluated in Vitro in glycogen induced peritoneal cells of rats(GPEC) for the inhibition of Prostaglandin E2 (PGE2) production at 0.1-10 uM. The experiment is classed as functional, cell-based. The essentials:
(§1)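 Glycogen-elicited rat peritoneal leukocytes in Ca²⁺/Mg²⁺-free HBSS (5 × 10⁶ cells/mL; 5 × 10⁵ cells per aliquot). Cells were preincubated 5 min at 37 °C with compound or vehicle (0.1% DMSO/0.1% BSA), then stimulated with A23187 (4 µM, 10 min, 37 °C). The reaction was stopped with BW755C (100 µM). Supernatant LTB₄, TXB₂ and PGE₂ were measured by RIA. Points were run in duplicate; IC₅₀ by probit.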

For experiment [2], the species on record is Rattus norvegicus. Description: In vitro inhibition of Thromboxane B2 (TXB2) production in glycogen-induced peritoneal cells of rat. The experiment is classed as functional, cell-based. The procedure, abridged: as §1
For experiment [3], the species on record is Rattus norvegicus. Description: In vitro inhibition of Leukotriene B4 (LTB4) production in glycogen-induced peritoneal cells of rat. In kind it is functional, cell-based. The essentials:
as §1

Experiment [4] is filed under the species Rattus norvegicus. Description: Compound was evaluated in Vitro in glycogen induced peritoneal cells of rats(GPEC) for the inhibition of Prostaglandin E2 (PGE2) production at 0.1-1 uM. In kind it is functional, cell-based. The procedure, abridged:
as §1

The species named for experiment [5] is Homo sapiens. Description: In vitro inhibition of LTB4 production in human neutrophils. The experiment is classed as functional. The essentials:
(§2)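 Human blood neutrophils were isolated by dextran sedimentation and Percoll gradient and held in Ca²⁺/Mg²⁺-free HBSS (1 × 10⁶ cells/mL). Cells were preincubated 5 min at 37 °C with compound or vehicle (0.1% DMSO/0.1% BSA), then stimulated with A23187 (4 µM, 10 min). Supernatant LTB₄ was measured by RIA. Duplicate points; IC₅₀ by probit.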

The species named for experiment [6] is Homo sapiens. Description: In vitro inhibition of LTB4 production in human whole blood. In kind it is functional. The procedure, abridged:
(§3)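 Fresh heparinized (10 U/mL) human volunteer blood, 0.4 mL aliquots. Blood was preincubated 5 min at 37 °C with compound or vehicle (0.1% DMSO/0.1% BSA), then challenged with A23187 (40 µM, 20 min, 37 °C). Plasma LTB₄ and TXB₂ were measured by RIA. Duplicate points; IC₅₀ by probit.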

The nature of experiment [7]: in vitro activities of TXB2 in human whole blood. The experiment is classed as functional, tissue-based. The essentials: as §3
A short description of experiment [8]: in vitro activities of TXB2 in human platelets. In kind it is functional. The procedure, abridged:
(§4)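 Washed human platelets in Tris-HCl-saline, pH 7.4, with 10 µM indomethacin (3 × 10⁸ cells/mL). Platelets were preincubated 5 min at 25 °C with compound or vehicle, then given PGH₂ (1 µg/mL, 3 min, 25 °C). The reaction was stopped with citrate/ethanol. Supernatant TXB₂ was measured by RIA. Duplicate points; IC₅₀ by probit.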

Experiment [9] is filed under the species Rattus norvegicus. Description: Compound was evaluated in Vitro in glycogen induced peritoneal cells of rats(GPEC) for the inhibition of Leukotriene B4 (LTB4) production. In kind it is functional, cell-based. The essentials: as §1
The species entered for experiment [10] is Rattus norvegicus. Description: Compound was evaluated in Vitro in glycogen induced peritoneal cells of rats(GPEC) for the inhibition of Prostaglandin E2 (PGE2) production at 0.1-100 uM. In kind it is functional, cell-based. The essentials:
as §1

The species entered for experiment [11] is Homo sapiens. Description: Inhibitory activity of the compound against leukotriene (LT) B4 production in human neutrophils. In kind it is functional. The procedure, abridged:
as §2

Experiment [12] is filed under the species Homo sapiens. Description: Inhibitory activity of the compound against Thromboxane TXB2 production in human blood platelets. The experiment is classed as functional. The essentials: as §4
The species named for experiment [13] is Homo sapiens. Description: Inhibitory activity of the compound against leukotriene (LT) B4 production in human whole blood. In kind it is functional. The essentials:
as §3

Experiment [14] is filed under the species Homo sapiens. Description: Inhibitory activity of the compound against Thromboxane TXB2 production in human whole blood. In kind it is functional. The procedure, abridged:
as §3

The values below come from ChEMBL document CHEMBL1129263, “Structure-activity relationships of (E)-3-(1,4-benzoquinonyl)-2-[(3-pyridyl)-alkyl]-2-propenoic acid derivatives that inhibit both 5-lipoxygenase and thromboxane A2 synthetase” (J Med Chem, 1996).

Molecules are shown by their SMILES. Bounds are passed on as bounds.

By IC50 is commonly meant the concentration that inhibits the measured activity by half. For `CC1=C(/C=C(\CCCCCc2cccnc2)C(=O)O)C(=O)C(OCC2CCCCC2)=C(C)C1=O`, the IC50 in experiment [1] was above 100 µM; in [2], below 0.1 µM; in experiment [3], 0.27 µM.
For `COC1=C(C)C(=O)C(/C=C(\CCCc2cccnc2)C(=O)O)=C(C)C1=O` the same measures were 100 µM, 0.48 µM and 3.2 µM.
As for `CCOC1=C(C)C(=O)C(/C=C(\CCCCCc2cccnc2)C(=O)O)=C(C)C1=O`, the IC50 turned out to be 100 µM in experiment [4], 0.32 µM in experiment [2] and 4.4 µM in experiment [3].
Consider `COC1=C(C)C(=O)C(/C=C(\CCCCCc2cccnc2)C(=O)O)=C(C)C1=O`, for which the IC50 in experiment [5] amounted to 0.9 µM; in [6] it was 5.8 µM; in [7] it was 3.2 µM; in experiment [8] it was 0.39 µM; in [9], 820 µM; in [2] it was 0.07 µM. In [3], this compound yielded an IC50 of 0.82 µM.
Consider `CCOC1=C(C)C(=O)C(C)=C(/C=C(\CCCCCc2cccnc2)C(=O)O)C1=O`, for which the IC50 in experiment [10] came to 100 µM; in experiment [2] it was 0.12 µM; in [3], 0.84 µM.
In the case of `COC1=C(C)C(=O)C(/C=C(\CCCCc2cccnc2)C(=O)O)=C(C)C1=O`, the results for the IC50 in experiment [1], in [2] and in experiment [3] were above 100 µM, 0.09 µM and 1.4 µM, respectively.
For `COC1=C(OC)C(=O)C(/C=C(\CCCCCc2cccnc2)C(=O)O)=C(C)C1=O` the same measures were above 100 µM, 0.41 µM and 11.7 µM.
As to `COC1=C(C)C(=O)C(C)=C(/C=C(\CCCCCc2cccnc2)C(=O)O)C1=O`, the IC50 in experiment [10] was above 100 µM; in experiment [2], 0.18 µM; in experiment [3], 0.54 µM.
As for `CCCCCCCOC1=C(C)C(=O)C(/C=C(\CCCCCc2cccnc2)C(=O)O)=C(C)C1=O`, the IC50 is above 100 µM in experiment [4], 0.16 µM in experiment [2] and 3.2 µM in [3].
Turning to `CCCCCCCOC1=C(C)C(=O)C(C)=C(/C=C(\CCCCCc2cccnc2)C(=O)O)C1=O`, the IC50 is below 0.1 µM in experiment [2] and 0.27 µM in experiment [3].
In the case of `CCCCOC1=C(C)C(=O)C(C)=C(/C=C(\CCCCCc2cccnc2)C(=O)O)C1=O`, the IC50 is 100 µM in experiment [4], below 0.1 µM in experiment [2] and 1 µM in experiment [3].
Turning to `COc1c(C)c(O)c(/C=C(\CCCCCc2cccnc2)C(=O)O)c(C)c1O`, the half-maximal inhibitory concentration (IC50) in experiment [5] was 1.9 µM; in experiment [6] it was above 100 µM; in [7], 3 µM; in experiment [8], 1.9 µM; in [9], 4900 µM; in experiment [2] it was 0.4 µM. Besides, half-maximal inhibition in experiment [3] (IC50) required 4.9 µM.
On to `COC1=C(/C=C(\CCCCCc2cccnc2)C(=O)O)C(=O)C(C)=CC1=O`, for which the IC50 in [2] turned out to be 0.5 µM; in experiment [3], 0.75 µM.
For `COC1=C(/C=C(\CCCCCCc2cccnc2)C(=O)O)C(=O)C(C)=C(C)C1=O` the same measures were 0.42 µM and 0.22 µM.
For `COC1=C(/C=C(\CCCCCc2cccnc2)C(=O)O)C(=O)C(C)=C(C)C1=O` the same measures were 0.11 µM and 0.17 µM.
For `CCCCOC1=C(C)C(=O)C(C)=C(/C=C(\CCCc2cccnc2)C(=O)O)C1=O` the same measures were 0.89 µM and 1.8 µM.
Consider `COc1c(C)c(O)c(C)c(/C=C(\CCCCCc2cccnc2)C(=O)O)c1O`, for which the IC50 in experiment [1] was above 100 µM; in experiment [2] it was 1.5 µM; in experiment [3], above 3 µM.
Take `COC1=C(C)C(=O)C(C)=C(/C=C(\CCCCCCc2cccnc2)C(=O)O)C1=O`: the results for the IC50 in [4], in experiment [2] and in experiment [3] were 100 µM, below 0.1 µM and 0.18 µM, respectively.
For the compound `COc1c(O)c(C)c(C)c(O)c1/C=C(\CCCCCc1cccnc1)C(=O)O`, the IC50 in experiment [1] was above 100 µM; in experiment [2], 0.14 µM; in experiment [3] it was 2.1 µM.
The matching figures for `COC1=C(C)C(=O)C(/C=C(\CCCCCCc2cccnc2)C(=O)O)=C(C)C1=O`: 100 µM, 0.12 µM and 0.59 µM.
Take `O=C(O)/C=C/c1ccc(Cn2ccnc2)cc1` [OZAGREL]: the IC50 is above 100 µM in experiment [11], 1.9 µM in experiment [12], above 100 µM in [13] and below 0.1 µM in experiment [14].
Regarding `CC(c1cc2ccccc2s1)N(O)C(N)=O` (centres undefined) [ZILEUTON], the 50% inhibitory concentration (IC50) is 1.3 µM in experiment [13] and above 100 µM in [14].
